Only some compounds are listed: those with a hit (about 5.4% of all), similar ones and a draw of the others.
PostGolgi ctrl – inhibits growth of the yeast control strain. 98,000 compounds, 5% hits. AID 738. efflux-deficient yeast background strain, growth absorbance A615, 16 h. inhibition, % at 10 µM
Ecoli WT expand – growth inhibitors of E. coli BW25113 wild type; OD600 absorbance; growth inhibition, % at 100 µM; 98,000 compounds, 0.15% hits; AID 710;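 active = growth inhibition above about 50% at one test dose, limit read from the data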;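 also: growth measured after 20 h incubation at 37 °C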
PLAP activator – activates human placental alkaline phosphatase | P05187 | purified PLAP enzyme, luminescent substrate read-out; hits give high values | activation fold at 20 µM | 96,000 compounds, 1.2% hits; in the data active = activation fold above about 2
Target sequence (P05187 whole entry, looked up): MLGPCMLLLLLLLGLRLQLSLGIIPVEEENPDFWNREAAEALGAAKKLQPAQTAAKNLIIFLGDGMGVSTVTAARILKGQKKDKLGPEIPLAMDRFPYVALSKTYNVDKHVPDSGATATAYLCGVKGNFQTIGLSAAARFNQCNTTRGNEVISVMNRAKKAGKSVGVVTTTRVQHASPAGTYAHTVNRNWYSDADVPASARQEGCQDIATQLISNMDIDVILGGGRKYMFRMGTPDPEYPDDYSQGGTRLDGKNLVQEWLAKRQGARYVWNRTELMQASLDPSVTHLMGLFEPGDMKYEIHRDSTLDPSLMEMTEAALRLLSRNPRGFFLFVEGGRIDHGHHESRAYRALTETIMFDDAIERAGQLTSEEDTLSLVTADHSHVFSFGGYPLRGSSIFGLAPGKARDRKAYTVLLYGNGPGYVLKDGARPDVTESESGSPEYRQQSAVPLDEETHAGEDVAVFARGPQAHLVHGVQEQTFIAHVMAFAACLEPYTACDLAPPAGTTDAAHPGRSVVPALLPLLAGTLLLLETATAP
HePTP inh – blocks human HePTP tyrosine phosphatase. P35236. inhibition, % at 20 µM. AID 521. 110,000 compounds, 0.64% hits. recombinant HePTP phosphatase activity, OD absorbance; in the data active = inhibition above about 50%
Ecoli tolC – E. coli tolC mutant growth inhibition; E. coli BW25113 tolC mutant growth, OD615; 65,000 compounds, 2.2% hits; AID 573; growth inhibition, % at 10 µM (by protocol);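 active = growth inhibition at or above a cutoff equal to the mean over every tested compound plus 3 SD, cut at about 60% in these data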;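 also: growth measured after 20 h incubation at 37 °C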
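Test system: tolC-deleted E. coli BW25113; medium: LB with kanamycin 50 µg/mL; compound: single-point testing at 10 µM; incubation: 20 h compound exposure of bacteria at 37 °C; signal: OD at 615 nm; evaluation: growth inhibition in percent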
PostGolgi yeast – growth inhibition of a yeast mutant, post-Golgi transport screen; post-Golgi transport phenotypic cell assay; inhibition, % at 10 µM; 98,000 compounds, 0.9% hits; AID 739;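 also: yeast cells grown in 1536-well plates; yeast grown about 18 h at 30C before absorbance read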
Numbers stand for hits; i = inactive; nt = no result shown. Rule as the data show it, unless noted: active = inhibition above about 30%; inactive = the rest.

SMILES | PostGolgi ctrl | Ecoli WT expand | PLAP activator | HePTP inh | Ecoli tolC | PostGolgi yeast
C=CCN1C(=O)/C(=C\c2ccc(-c3ccc([N+](=O)[O-])cc3)o2)C(=O)NC1=S | nt | nt | nt | 102 | nt | nt
CNC(=S)NNC(=O)Cn1ccc(C)n1 | i | i | i | nt | nt | i
Cc1nn(-c2ccccn2)c(C)c1Oc1ccccc1O | i | i | i | i | i | 34
CCCC(=O)N1CCN(c2ccc(NC(=O)c3cc4ccccc4o3)cc2Cl)CC1 | 50 | i | i | i | i | 86
O=C(NC(=S)NC1CCSC1=O)c1ccccc1Cl (stereo not given) | i | i | i | nt | nt | i
C=CCn1c(C)cc(C(=O)CSc2nc3ccccc3o2)c1C | 52.4 | i | i | i | i | i
Cc1cc(SC(C)C(=O)Nc2c(C)n(C)n(-c3ccccc3)c2=O)nc2ccccc12 (stereo not given) | i | i | i | nt | nt | i
CCc1nc(SCC(=O)NNC(=O)C(C)C)c2ccccc2n1 | i | i | 2 | nt | nt | i
Cc1ccc(C(=O)Nc2ccc(Cc3ccncc3)cc2)cc1[N+](=O)[O-] | 50 | i | i | i | nt | 87
COc1cc(C(=O)NC(NC(=S)N2CCOCC2)C(Cl)(Cl)Cl)cc(OC)c1OC (stereo not given) | nt | nt | nt | i | nt | nt
O=S(=O)(Nc1cccc(C(F)(F)F)c1)c1ccc2ccccc2c1 | nt | nt | nt | i | nt | nt
O=c1[nH]c(/C=C/c2cc([N+](=O)[O-])ccc2O)c([N+](=O)[O-])c(=O)[nH]1 | nt | nt | nt | i | nt | nt
CCCOc1ccc(/C=N/N2CCN(Cc3ccc(C)cc3)CC2)cc1 | nt | nt | nt | i | nt | nt
Cc1cc(C)c2c(=O)[nH]c(SCC(=O)N(C)C)nc2n1 | i | i | i | nt | nt | 35.9
CC1CCCN(Cc2cnc(Cl)s2)C1 (stereo not given) | 41.1 | i | i | nt | nt | i
COc1ccc(N2CCN(C(=O)CCNS(=O)(=O)c3ccc(Br)s3)CC2)cc1 | i | i | i | i | i | 84
CC(C)(C)S(=O)(=O)c1cnc2c(-c3ccc(Cl)cc3)cnn2c1N | 34 | i | i | nt | nt | i
COc1ccc(C(C)NC(=O)CN(c2ccccc2C)S(=O)(=O)c2ccc(C)cc2)cc1 (stereo not given) | nt | nt | nt | i | nt | nt
CCOC(=O)c1cccc(NC(=O)c2cc3sccc3n2C)c1 | i | i | i | i | 73.4 | i
CN(c1cccc(NC(=O)Nc2cccc(Cl)c2)c1)S(C)(=O)=O | i | i | i | i | 61 | i
CCc1cc(/C(Cc2ccc3ccccc3n2)=N\O)c(O)cc1O | i | i | i | nt | 97.5 | i
Cc1ccccc1-c1nc2ccccc2c(=O)n1/N=C/c1c[nH]c2ccccc12 | nt | nt | nt | i | nt | nt
O=C(/C=C/c1ccc([N+](=O)[O-])cc1)Nc1ccc(Cl)c(Cl)c1 | nt | nt | nt | i | nt | nt
CCOC(=O)c1csc(NC(=O)c2ccc(-c3ccccc3)cc2)n1 | nt | nt | nt | i | nt | nt
CNC(=S)NNC(=O)CCn1nc(C)c(Br)c1C | 37 | i | 2.1 | nt | nt | i
SMILES | PostGolgi ctrl | Ecoli WT expand | PLAP activator | HePTP inh | Ecoli tolC | PostGolgi yeast
c1ccc(-c2nc(NCc3cccnc3)c3oc4ccccc4c3n2)cc1 | 55.0 | i | i | i | i | i
C/C(=N/NC(=O)c1cc2ccccc2cc1O)C1C(=O)c2ccccc2C1=O | i | i | i | nt | nt | i
CC(=O)c1sc(Nc2ccc(Br)cc2)nc1C | nt | nt | nt | i | nt | nt
CC(=O)c1ccccc1Oc1nc(CN2CCOCC2)nc2scc(-c3cccs3)c12 | 42.4 | i | i | i | i | i
COC(=O)c1cc2cc(NS(=O)(=O)c3ccc(C)cc3)ccc2s1 | 51.9 | i | nt | nt | nt | i
CCN(CC)S(=O)(=O)c1cccc2nsnc12 | 49 | i | i | i | i | i
O=C(Oc1ccc(/C=N/NC(=O)C2COc3ccccc3O2)cc1)c1cccnc1 (stereo not given) | nt | nt | nt | i | nt | nt
CC(C)Oc1ccc(-c2cc(C(=O)O)c3ccccc3n2)cc1 | nt | nt | nt | 104 | nt | nt
CCCCCn1c(-c2ccco2)nc2nc3ccccc3nc21 | i | i | i | i | 77 | i
CNc1nc(-c2ccccn2)nnc1-c1ccccc1 | i | i | i | nt | nt | i
CCn1cc(/C=C2\C(=O)NC(=O)N(c3ccc(Cl)cc3)C2=O)c2ccccc21 | nt | nt | nt | i | nt | nt
Cc1cc(C(=O)N=Nc2c(O)n(C)c3ccc(Br)cc23)n[nH]1 | nt | nt | nt | i | nt | nt
O=C(O)c1ccc(S(=O)(=O)c2ccc3c(c2)C(=O)N(NC(=O)c2ccco2)C3=O)cc1 | nt | nt | nt | i | nt | nt
COc1cc(/C=C2/C(=O)NN(c3cccc(Cl)c3)C2=O)c([N+](=O)[O-])cc1OC | nt | nt | nt | i | nt | nt
CC(=O)c1ccc(NC(=S)NC(NC(=O)CC(C)C)C(Cl)(Cl)Cl)cc1 (stereo not given) | nt | nt | nt | i | nt | nt
CSc1ccc(/C=N\NC(=O)C2COc3cc4ccccc4cc3O2)cc1 (stereo not given) | nt | nt | nt | i | nt | nt
Cc1ccc2oc(=O)n(Cc3ccccc3OC(C)C)c2c1 | i | i | i | i | 98.9 | i
Cc1ccc(NC(=S)c2nc3ccccc3[nH]2)cc1 | 51.1 | i | i | nt | nt | i
CCCn1c(=O)c2ccccc2n2c(SCc3cc(=O)n4ccsc4n3)nnc12 | nt | nt | nt | i | i | nt
CCOC(=O)c1cc(C#N)c(Oc2ccc(F)cc2)nc1-c1ccccc1 | 36.9 | i | i | nt | nt | i
Cc1cc(NCCCn2ccnc2)n2ncc(-c3ccccc3)c2n1 | 38 | i | 2.3 | i | i | i
CN(C)c1ccc(NC(=O)COc2ccccc2Cl)cc1 | nt | nt | nt | i | nt | nt
Cc1ccc(/C=N/N2C(=O)c3ccccc3C2=O)s1 | nt | nt | nt | i | nt | nt
Cc1cc(C)c(NC(=O)C2C3C4CCC(C4)C23)c(C)c1 (stereo not given) | nt | nt | nt | i | nt | nt
Cc1ccc(-n2nc(C)c3c2OC(N)=C(C#N)C3c2ccncc2)cc1 (stereo not given) | i | i | i | i | i | i
SMILES | PostGolgi ctrl | Ecoli WT expand | PLAP activator | HePTP inh | Ecoli tolC | PostGolgi yeast
COc1ccc(OC)c(-c2cc(C(=O)NCCN3CCOCC3)no2)c1 | i | i | i | i | i | i
CCN(CC)CCCN1C(=O)C(O)=C(C(=O)c2ccco2)C1c1ccc(OC(C)C)cc1 (stereo not given) | 43 | i | i | i | i | i
CC(C)(C)C(=O)Cn1c(=N)n(Cc2ccccc2Cl)c2ccccc21 | i | i | i | nt | nt | i
CC1CCCCC1NC(=O)c1ccc(N2CCCC2=O)cc1 (stereo not given) | 33.3 | i | i | i | i | i
O=P(Cc1nnco1)(c1ccccc1)c1ccccc1 | i | i | 2.1 | i | i | i
c1ccc(-c2n[nH]c(-c3ccccn3)n2)nc1 | i | i | 2.8 | i | i | i
O=C(C#Cc1ccccc1)c1ccc([N+](=O)[O-])cc1 | 36 | i | i | nt | nt | i
O=C(CCc1ccccc1)Nc1ccc(Nc2ccccc2)cc1 | nt | nt | nt | i | nt | nt
O=[N+]([O-])c1ccccc1Nc1nnc(-c2ccccc2)c(-c2ccccc2)n1 | nt | nt | nt | i | nt | nt
O=C(NCc1cc(C(F)(F)F)cc(C(F)(F)F)c1)C1CC(c2c(Cl)cccc2Cl)=NO1 (stereo not given) | i | i | i | nt | nt | i
CCOC(=O)n1c(=O)n(Cc2c(Cl)cccc2Cl)c2ccccc21 | i | i | i | nt | nt | i
c1ccc(-c2ccc(-c3cn4c(n3)CCC4)cc2)cc1 | 32.7 | i | i | nt | nt | i
O=C(Oc1ccc([N+](=O)[O-])cc1)c1cc(-c2ccccc2)nc2ccccc12 | 42 | i | i | nt | nt | i
CN1C(=O)/C(=C\c2cn(Cc3ccccc3)c3ccccc23)SC1=S | nt | nt | nt | i | nt | nt
O=C(c1ccco1)n1nc(NCc2ccccc2)nc1NCc1ccccc1 | 79 | i | i | i | i | i
Cc1ccc(C(=O)Nc2cccc(Cl)c2)o1 | nt | nt | nt | i | nt | nt
COc1ccccc1C(=O)N1CCN(C(=O)c2ccc([N+](=O)[O-])cc2)CC1 | nt | nt | nt | i | nt | nt
